Test results reported in PMC10797327 (RSC Advances, 2024).

Experiments:
[1] = system: IL-1β; assay: IL-1β production in LPS-stimulated RAW264.7 cells; format: cell-based; conditions: Mus musculus, RAW264.7, 48 h, read-out: IC50 IL-1β
Summary of the method: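 RAW264.7 macrophages stimulated with LPS and cultured for 48 h with test compound. Cytokine production is measured, and IC50 is taken as the concentration that reduces cytokine production by 50%.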

[2] = MTT cell viability assay; format: cell-based, murine; conditions: mouse, RAW264.7 macrophage cells
Summary of the method: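 RAW264.7 cells are cultured with test compound for 48 h, then viability is measured. CC50 is the concentration that reduces viability to 50%.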

For `CC(=O)Oc1cccc2c1C(=O)c1c(OC(C)=O)cc(C(=O)O)cc1C2=O` [Diacerein, diacerein], the IC50 [1] was 26.6 µM and the CC50 at 48 h [2] was 151 µM.
